{
  "source": "BindingDB's records for doi:10.1128/aac.00067-07",
  "about": "(Rutgers University, 2007)",
  "key": {"1,3-beta-glucan synthase [1]": {"target": "1,3-beta-glucan synthase (Pichia kudriavzevii, UniProt Q4U2W2)", "sequence (Q4U2W2 whole entry)": "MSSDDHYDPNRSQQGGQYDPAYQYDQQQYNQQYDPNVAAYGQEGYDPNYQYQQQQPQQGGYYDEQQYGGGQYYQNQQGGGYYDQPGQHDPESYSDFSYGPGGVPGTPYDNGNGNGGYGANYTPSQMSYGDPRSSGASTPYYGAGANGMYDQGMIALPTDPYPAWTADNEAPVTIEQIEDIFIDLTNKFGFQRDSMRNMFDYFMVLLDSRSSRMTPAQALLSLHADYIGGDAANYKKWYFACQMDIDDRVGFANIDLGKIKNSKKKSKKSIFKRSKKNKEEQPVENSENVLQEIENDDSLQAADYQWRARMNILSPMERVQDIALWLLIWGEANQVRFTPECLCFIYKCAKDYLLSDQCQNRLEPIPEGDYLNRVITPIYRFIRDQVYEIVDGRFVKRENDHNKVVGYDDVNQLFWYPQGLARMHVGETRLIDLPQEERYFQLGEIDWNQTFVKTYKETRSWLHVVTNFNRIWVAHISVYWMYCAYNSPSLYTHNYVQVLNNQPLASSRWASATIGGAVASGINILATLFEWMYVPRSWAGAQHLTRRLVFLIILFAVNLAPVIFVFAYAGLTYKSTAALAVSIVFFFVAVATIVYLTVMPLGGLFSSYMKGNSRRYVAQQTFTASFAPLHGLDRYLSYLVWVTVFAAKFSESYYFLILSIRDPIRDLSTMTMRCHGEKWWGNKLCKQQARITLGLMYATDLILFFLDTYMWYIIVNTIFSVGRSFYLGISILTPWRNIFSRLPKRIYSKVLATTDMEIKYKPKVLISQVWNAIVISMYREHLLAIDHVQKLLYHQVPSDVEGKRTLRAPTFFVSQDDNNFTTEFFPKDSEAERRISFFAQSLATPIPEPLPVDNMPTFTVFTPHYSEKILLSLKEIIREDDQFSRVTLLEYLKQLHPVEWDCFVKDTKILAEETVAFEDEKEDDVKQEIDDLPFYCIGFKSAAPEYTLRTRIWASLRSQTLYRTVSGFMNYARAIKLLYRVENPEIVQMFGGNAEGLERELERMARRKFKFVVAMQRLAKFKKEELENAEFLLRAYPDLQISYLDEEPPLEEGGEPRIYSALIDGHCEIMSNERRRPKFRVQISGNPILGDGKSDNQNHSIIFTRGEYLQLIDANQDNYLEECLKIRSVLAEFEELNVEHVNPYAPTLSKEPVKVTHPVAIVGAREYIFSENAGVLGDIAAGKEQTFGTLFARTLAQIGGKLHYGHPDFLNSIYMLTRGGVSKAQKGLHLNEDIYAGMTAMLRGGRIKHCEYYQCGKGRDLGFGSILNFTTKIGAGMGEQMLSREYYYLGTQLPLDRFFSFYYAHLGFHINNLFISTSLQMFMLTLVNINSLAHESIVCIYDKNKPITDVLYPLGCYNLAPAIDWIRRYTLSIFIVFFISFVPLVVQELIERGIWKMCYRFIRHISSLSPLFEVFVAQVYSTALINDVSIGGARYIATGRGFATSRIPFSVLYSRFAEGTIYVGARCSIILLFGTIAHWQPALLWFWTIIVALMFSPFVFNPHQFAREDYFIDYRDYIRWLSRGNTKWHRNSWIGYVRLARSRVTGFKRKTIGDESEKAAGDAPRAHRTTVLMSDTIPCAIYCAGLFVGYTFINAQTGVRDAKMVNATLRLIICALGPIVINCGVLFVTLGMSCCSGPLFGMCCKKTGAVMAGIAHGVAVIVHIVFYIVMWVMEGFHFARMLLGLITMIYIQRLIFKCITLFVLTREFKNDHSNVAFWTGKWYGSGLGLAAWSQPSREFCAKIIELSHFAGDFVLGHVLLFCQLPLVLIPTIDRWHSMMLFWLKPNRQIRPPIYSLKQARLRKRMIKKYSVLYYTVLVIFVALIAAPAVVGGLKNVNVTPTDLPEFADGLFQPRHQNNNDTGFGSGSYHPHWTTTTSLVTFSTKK", "assay": "Inhibition of FKS1 from Candida krusei 98 isolate", "summary_of_the_method": "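Glucan synthase enzyme complex isolated from the pretreatment clinical strain Ck-98 and titrated with the echinocandin. Inhibition curves were fitted with a sigmoidal variable-slope dose-response model to give IC50 in ng/ml.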"}, "1,3-beta-glucan synthase [2]": {"target": "1,3-beta-glucan synthase (Pichia kudriavzevii, UniProt Q4U2W2, F655C)", "sequence (Q4U2W2 entry or part of it F655C)": "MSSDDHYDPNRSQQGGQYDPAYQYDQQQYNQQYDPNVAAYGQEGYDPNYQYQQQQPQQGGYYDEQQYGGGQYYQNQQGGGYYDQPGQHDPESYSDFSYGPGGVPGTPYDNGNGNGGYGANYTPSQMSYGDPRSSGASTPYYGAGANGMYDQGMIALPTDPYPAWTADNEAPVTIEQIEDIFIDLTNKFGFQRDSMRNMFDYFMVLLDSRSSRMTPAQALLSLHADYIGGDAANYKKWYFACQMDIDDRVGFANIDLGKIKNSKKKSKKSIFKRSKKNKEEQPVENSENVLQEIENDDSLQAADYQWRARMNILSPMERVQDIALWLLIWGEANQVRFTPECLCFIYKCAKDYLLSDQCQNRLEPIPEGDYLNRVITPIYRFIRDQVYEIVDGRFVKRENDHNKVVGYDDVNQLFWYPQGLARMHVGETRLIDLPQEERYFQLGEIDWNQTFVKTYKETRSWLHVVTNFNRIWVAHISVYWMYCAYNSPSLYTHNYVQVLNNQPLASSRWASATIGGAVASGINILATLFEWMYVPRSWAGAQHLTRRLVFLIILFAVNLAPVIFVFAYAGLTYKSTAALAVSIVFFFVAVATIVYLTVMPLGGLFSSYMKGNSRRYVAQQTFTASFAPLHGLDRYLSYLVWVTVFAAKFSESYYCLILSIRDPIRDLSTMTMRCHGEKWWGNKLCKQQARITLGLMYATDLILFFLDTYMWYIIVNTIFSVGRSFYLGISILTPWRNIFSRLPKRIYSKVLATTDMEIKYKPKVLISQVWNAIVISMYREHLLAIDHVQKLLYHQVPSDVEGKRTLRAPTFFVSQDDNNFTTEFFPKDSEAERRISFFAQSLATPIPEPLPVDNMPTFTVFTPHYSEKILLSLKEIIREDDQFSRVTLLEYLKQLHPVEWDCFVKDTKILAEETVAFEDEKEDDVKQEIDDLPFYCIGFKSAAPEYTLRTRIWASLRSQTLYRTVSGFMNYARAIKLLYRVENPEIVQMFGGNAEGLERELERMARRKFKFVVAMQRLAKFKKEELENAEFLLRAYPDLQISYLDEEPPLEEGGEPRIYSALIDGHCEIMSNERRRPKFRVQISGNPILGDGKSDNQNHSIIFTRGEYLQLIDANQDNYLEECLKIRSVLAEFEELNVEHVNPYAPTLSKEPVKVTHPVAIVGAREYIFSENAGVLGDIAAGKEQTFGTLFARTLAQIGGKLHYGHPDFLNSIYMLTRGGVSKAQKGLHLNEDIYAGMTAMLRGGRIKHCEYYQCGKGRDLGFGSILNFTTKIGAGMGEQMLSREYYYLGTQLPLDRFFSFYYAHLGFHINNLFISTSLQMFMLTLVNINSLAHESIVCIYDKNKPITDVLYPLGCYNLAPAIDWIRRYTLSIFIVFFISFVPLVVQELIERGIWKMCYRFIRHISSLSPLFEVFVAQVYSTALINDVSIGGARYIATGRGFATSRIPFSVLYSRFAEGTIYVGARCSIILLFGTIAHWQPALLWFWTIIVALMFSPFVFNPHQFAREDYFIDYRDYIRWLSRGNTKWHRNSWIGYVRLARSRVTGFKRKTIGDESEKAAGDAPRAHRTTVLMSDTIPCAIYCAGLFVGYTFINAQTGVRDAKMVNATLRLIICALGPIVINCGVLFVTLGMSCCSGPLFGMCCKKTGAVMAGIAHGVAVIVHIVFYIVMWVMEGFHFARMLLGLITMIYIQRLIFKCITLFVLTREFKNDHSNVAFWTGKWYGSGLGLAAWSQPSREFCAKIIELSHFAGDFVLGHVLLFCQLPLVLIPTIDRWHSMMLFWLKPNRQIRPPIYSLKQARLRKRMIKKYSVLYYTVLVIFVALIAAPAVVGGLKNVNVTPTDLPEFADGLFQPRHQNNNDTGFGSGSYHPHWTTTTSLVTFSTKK", "assay": "Inhibition of FKS1 T2080K mutant from Candida krusei 100 isolate", "summary_of_the_method": "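Glucan synthase enzyme complex isolated from posttreatment strain Ck-100. Caspofungin titrated against the enzyme. Inhibition curve fitted with a two-site competition algorithm to give IC50 in ng/ml.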"}},
  "data": [
    {"smiles": "CCC(C)CC(C)CCCCCCCCC(=O)N[C@H]1C[C@@H](O)[C@@H](NCCN)NC(=O)[C@@H]2[C@@H](O)CCN2C(=O)[C@H]([C@H](O)CCN)NC(=O)[C@H]([C@H](O)[C@@H](O)c2ccc(O)cc2)NC(=O)[C@@H]2C[C@@H](O)CN2C(=O)[C@H]([C@@H](C)O)NC1=O", "note": "(some centres not stated) [CHEBI:474180]", "values": [
      {"measurement": "IC50", "setting": "1,3-beta-glucan synthase [1]", "value": 0.0068, "unit": "µg/mL"},
      {"measurement": "IC50", "setting": "1,3-beta-glucan synthase [2]", "value": 3.94, "unit": "µg/mL"}
    ]}
  ]
}
